One assay deals with Beta-lactamase class C (Enterobacter cloacae, UniProt Q59401). Briefly: The compound was tested for its inhibitory activity towards Class C beta-lactamase from Enterobacter cloacae 908R at 0.8 umol concentration. It counts as single protein.
The next assay concerns the target Beta-lactamase TEM (Escherichia coli, UniProt P62593). Briefly: The compound was tested for its inhibitory activity towards Class A TEM-1 beta-lactamase from Escherichia coli at 0.3 umol.
The target of assay [1] is T1, Beta-lactamase 1 (Bacillus cereus) (UniProt P00809).
T1 sequence (whole entry): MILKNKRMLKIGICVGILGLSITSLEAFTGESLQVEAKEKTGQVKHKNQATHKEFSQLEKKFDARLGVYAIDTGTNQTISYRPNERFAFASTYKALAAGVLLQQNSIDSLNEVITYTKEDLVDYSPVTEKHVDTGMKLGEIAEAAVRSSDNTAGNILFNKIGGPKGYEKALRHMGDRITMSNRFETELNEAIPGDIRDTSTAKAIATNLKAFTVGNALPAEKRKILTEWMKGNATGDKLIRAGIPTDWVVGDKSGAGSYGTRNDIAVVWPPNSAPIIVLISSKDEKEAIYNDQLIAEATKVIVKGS
Briefly: Inhibitory activity at beta-lactamase I from Bacillus cereus expressed as percent inhibition of beta-lactam hydrolysis at a concentration of 100.0 umol/L. An outline of the steps:
(§1)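 B. cereus beta-lactamase I was preincubated with inhibitor (range 1–100) for 20 min at 25 °C in microtitre plates. Chromogenic substrate nitrocefin was then added, followed by a further 60 min incubation. Hydrolysis was monitored spectrophotometrically at 490 nm, and the reduction in nitrocefin hydrolysis was expressed as % enzyme inhibition.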

The target in assay [2] is T1, Beta-lactamase 1 (Bacillus cereus). Briefly: Inhibitory activity at beta-lactamase I from Bacillus cereus expressed as percent inhibition of beta-lactam hydrolysis at a concentration of 10.0 umol/L. Put shortly:
as §1

Assay [3] has the same target. The assay can be described thus: Inhibitory activity at beta-lactamase I from Bacillus cereus expressed as percent inhibition of beta-lactam hydrolysis at a concentration of 1.0 umol/L. An outline of the steps:
as §1

For assay [4] the target is unchanged. Briefly: Inhibitory activity at beta-lactamase I from Bacillus cereus expressed as percent inhibition of beta-lactam hydrolysis at a concentration of 100.0 umol/L; The inhibitory activity at lower concentrations was not determined. Put shortly: as §1

Data on 8 molecules can be found in ChEMBL document CHEMBL1135255, “Design, synthesis and bioactivity evaluation of tribactam beta lactamase inhibitors” (Bioorg Med Chem Lett, 2002).

Chain of Beta-lactamase class C (Q59401 whole entry): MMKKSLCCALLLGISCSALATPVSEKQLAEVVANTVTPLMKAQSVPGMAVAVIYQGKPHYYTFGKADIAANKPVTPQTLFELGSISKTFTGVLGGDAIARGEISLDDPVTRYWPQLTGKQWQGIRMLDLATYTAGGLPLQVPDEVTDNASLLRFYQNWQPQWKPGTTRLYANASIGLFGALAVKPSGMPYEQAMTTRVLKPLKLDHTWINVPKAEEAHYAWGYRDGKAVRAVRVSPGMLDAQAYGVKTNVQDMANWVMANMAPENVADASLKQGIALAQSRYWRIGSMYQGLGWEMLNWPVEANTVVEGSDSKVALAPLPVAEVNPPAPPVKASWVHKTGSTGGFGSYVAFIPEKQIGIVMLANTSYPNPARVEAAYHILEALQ
Chain of Beta-lactamase TEM (P62593 whole entry): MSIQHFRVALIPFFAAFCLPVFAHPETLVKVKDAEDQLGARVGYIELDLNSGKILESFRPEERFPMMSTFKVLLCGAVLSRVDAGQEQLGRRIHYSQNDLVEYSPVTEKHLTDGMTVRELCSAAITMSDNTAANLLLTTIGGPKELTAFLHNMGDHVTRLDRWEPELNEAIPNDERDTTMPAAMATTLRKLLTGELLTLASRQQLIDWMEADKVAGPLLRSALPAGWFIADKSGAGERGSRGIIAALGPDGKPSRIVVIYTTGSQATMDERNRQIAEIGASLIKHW

For orientation: inhibition means the drop in the measured response relative to a control, in per cent. Take `C/C=C1/C(=O)N2C(C(=O)O)=C3CCCCC3[C@@H]12` (some centres undefined): the IC50 at Beta-lactamase class C came out at 3 µM; on Beta-lactamase TEM (read-out: IC50), 39 µM. The figures for the inhibition in assay [1], in assay [2] and in assay [3] were 61%, 14% and -1%, respectively.

On to `C/C=C1/C(=O)N2C(C(=O)O)=C3CCSCC3[C@H]12` (some centres undefined), for which the IC50 on Beta-lactamase class C turned out to be 4.2 µM; on Beta-lactamase TEM (read-out: IC50) it was 100 µM. In addition, in assay [4], the inhibition worked out at 38%.

Turning to `C[C@@H](O)[C@H]1C(=O)N2C(C(=O)O)=C3CCCCC3[C@H]12` (some centres undefined), the inhibition in assay [4] is 5%.

Turning to `C[C@@H](O)[C@H]1C(=O)N2C(C(=O)O)=C3CCCCC3[C@@H]12` (some centres undefined), in assay [4], the inhibition came to 3%.

Turning to `O=C(O)[C@H]1/C(=C/CO)O[C@@H]2CC(=O)N21`, the inhibition in assay [1] was 78%; in assay [2], 33%; in assay [3] it was 9%.

With `CC1(C)[C@H](C(=O)O)N2C(=O)C[C@H]2S1(=O)=O`, the inhibition was determined as 77% in assay [1], 40% in assay [2] and 2% in assay [3].

For the molecule `C/C=C1/C(=O)N2C(C(=O)O)=C3CCSCC3[C@@H]12` (some centres undefined), the values for the IC50 at Beta-lactamase class C and on Beta-lactamase TEM (read-out: IC50) were 5 µM and 32 µM, respectively. Moreover, the results for the inhibition in assay [1], in assay [2] and in assay [3] were 60%, 19% and 6%, respectively.

As for `C/C=C1/C(=O)N2C(C(=O)[O-])=C3CCCCC3[C@H]12.[Na+]` (some centres undefined), the IC50 at Beta-lactamase class C is 1.8 µM; at Beta-lactamase TEM, 120 uM l-1. In addition, the inhibition in assay [4] came to 23%.
